Shown are actives, neighbours in structure and some others; about 5.9% of the full set was active somewhere.
KDM4C inh: blocks human GASC-1 (KDM4C) demethylase activity | Q9H3R0 | GST-KDM4C 2-372, H3K9me3 peptide, LANCE TR-FRET | inhibition, % at 12.5 µM | hit rate 0.15% among 96,000 | AID 720574;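 active = mean replicate inhibition above about 25%, with at least 55% of replicates also reaching it, limit read from the data, passing the limit was not always enough; inconclusive = only one of those two conditions met; inactive = neither condition met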
Target sequence (Q9H3R0 2-372 limits assumed): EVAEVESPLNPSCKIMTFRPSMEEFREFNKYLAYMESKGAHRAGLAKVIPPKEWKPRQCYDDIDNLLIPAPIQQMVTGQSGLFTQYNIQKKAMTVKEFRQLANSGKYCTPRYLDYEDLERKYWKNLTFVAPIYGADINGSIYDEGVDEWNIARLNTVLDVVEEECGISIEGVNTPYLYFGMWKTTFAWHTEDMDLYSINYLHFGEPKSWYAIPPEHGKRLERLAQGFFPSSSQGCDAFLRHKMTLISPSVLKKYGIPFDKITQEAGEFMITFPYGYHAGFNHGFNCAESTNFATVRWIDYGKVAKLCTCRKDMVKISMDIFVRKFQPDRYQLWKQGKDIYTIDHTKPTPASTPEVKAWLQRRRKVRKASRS
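System – N-terminal GST-fused human GASC-1 (KDM4C) fragment, residues 2-372 · Input – enzyme final amount 10 nM · Technique – LANCE TR-FRET, Eu antibody, ULight-streptavidin, EDTA, ex 340 nm, em 618/671 nm · Medium – HEPES buffer, pH 7.5, plus ascorbate · Incubation – enzyme reaction 30 min, then detection 60 min, both room temperature · Reagent – H3K9me3 peptide with Fe(II)/2OG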
IDH1 R132H inh: inhibitors of human IDH1 R132H | O75874 | IDH1 R132H reductase, diaphorase/resazurin fluorescence, 60 min | inhibition, % at 10 µM | hit rate 0.18% among 70,000; in the data active = inhibition above about 34%; inconclusive = no clear call, values can overlap the other calls; inactive = below about 11%;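 also: 0% = DMSO and 100% = no enzyme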
T cruzi growth-1: inhibitors of T. cruzi proliferation | T. cruzi beta-gal in NIH3T3, GalScreen luminescence, 90 h | inhibition, % at 8.34 µM | hit rate 5.9% among 77,000;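 active = mean inhibition above about 93%, with at least 55% of replicates each passing it, limit read from the data, passing the limit was not always enough; inconclusive = only one of those two conditions holds; inactive = neither condition holds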
Pf Dd2 growth: blocks growth of Plasmodium falciparum Dd2 parasites; activity change, % at 10 µM; hit rate 2.3% among 94,000; P. falciparum Dd2 growth, SYBR Green, 72 h; active compounds read low; in the data active = activity change below about -80%; inconclusive = no clear call, values can overlap the other calls
T cruzi growth-2: inhibitors of T. cruzi proliferation; shares compounds with T cruzi growth-1; T. cruzi beta-gal in NIH3T3, GalScreen luminescence, 90 h; hit rate 72% among 5,600; inhibition, % at 8.35 µM;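 active = mean replicate inhibition above about 95% and at least 55% of replicates individually reaching it, limit read from the data; inconclusive = only one of the two criteria is met; inactive = neither criterion is met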
T cruzi growth-3: inhibitors of T. cruzi proliferation; hit rate 21% among 5,600; inhibition, % at 2.09 µM; shares compounds with T cruzi growth-1; T. cruzi beta-gal in NIH3T3, GalScreen luminescence, 90 h; AID 651740;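 active = mean inhibition above about 95%, with at least 55% of replicates also reaching it, limit read from the data; inconclusive = meets just one of the two conditions; inactive = meets neither condition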;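 also: plate controls were neutral control median for no effect and positive control median for full effect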
3T3 cytotox: kills mouse NIH/3T3 fibroblasts; shares compounds with T cruzi growth-1; NIH/3T3 viability, CellTiter-Glo ATP luminescence, 90 h; cytotoxicity (signal decrease), % at 8.35 µM; hit rate 14% among 5,600; AID 651742;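 active = mean signal decrease across replicates above about 35% based on untreated-well scatter, with enough replicates individually passing, limit read from the data; inconclusive = no rule stated though some were filed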;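 also: 0% = median of neutral control wells and 100% = median of positive control wells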
NIH3T3 tox 2: kills mouse NIH/3T3 fibroblasts; inhibition, % at 24.9 µM; AID 651744; hit rate 56% among 5,600; shares compounds with T cruzi growth-1; NIH/3T3 viability, CellTiter-Glo ATP luminescence, 90 h;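 active = mean loss of cell viability signal at or above a set limit, and enough replicates individually reaching it; inconclusive = meets only the mean limit or only the replicate share; inactive = meets neither condition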;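 also: 0% = median of neutral control wells and 100% = median of positive control wells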
Starred values were filed as active, the others as inactive; ? = inconclusive; . = no result given.

SMILES	KDM4C inh	IDH1 R132H inh	T cruzi growth-1	Pf Dd2 growth	T cruzi growth-2	T cruzi growth-3	3T3 cytotox	NIH3T3 tox 2
CC(C)C#Cc1ccc([C@@H]2[C@@H](CO)N3CCCCN(C(=O)NC(C)C)C[C@@H]23)cc1	0	.	77	13	.	.	.	.
C[C@H](CO)N1C[C@H](C)[C@@H](CN(C)C(=O)Cc2ccncc2)Oc2cc(C#CC3CC3)ccc2S1(=O)=O	-3	?	97*	-16	102*	58	6	9
COc1ccc(S(=O)(=O)N(C)C[C@H]2OCCCC[C@@H](C)Oc3ccc(NC(=O)NC4CCCCC4)cc3C(=O)N([C@@H](C)CO)C[C@@H]2C)cc1	0	.	96*	-73	90	37	-9	-2
O=C(CSc1ncn(-c2ccccc2)n1)Nc1ccc(Cl)cc1	.	1	.	.	.	.	.	.
C[C@H](CO)N1C[C@H](C)[C@H](CN(C)CC2CCCCC2)OCCCC[C@H](C)Oc2ccc(NC(=O)Nc3ccc(C(F)(F)F)cc3)cc2C1=O	-1	.	95*	-78	91	106*	120*	105*
COc1cccc(-c2ccc([C@H]3[C@@H](CO)N4CCCCN(C(=O)c5ccc(F)cc5)C[C@H]34)cc2)c1	0	.	108*	-38	108*	94	-18	104*
CCCN(C)C[C@H]1OCCCC[C@@H](C)Oc2ccc(NC(=O)C3CCCCC3)cc2C(=O)N([C@H](C)CO)C[C@@H]1C	-1	.	80	-63	.	.	.	.
CCOC(=O)c1c(NC(=O)c2ccc(NS(C)(=O)=O)cc2)sc2c1CCCC2	.	2	.	.	.	.	.	.
O=C(C[C@@H]1CC[C@@H]2[C@H](COC[C@H](O)CN2Cc2cccc(C(F)(F)F)c2)O1)NCc1ccc(Cl)cc1	-2	.	82	-23	.	.	.	.
C[C@@H]1CN([C@@H](C)CO)S(=O)(=O)c2ccc(C#CCN(C)C)cc2O[C@H]1CN(C)S(=O)(=O)c1cccc(F)c1	8	0	.	-78	.	.	.	.
C[C@@H]1CCCCO[C@H](CN(C)Cc2ccc3c(c2)OCO3)[C@H](C)CN([C@H](C)CO)C(=O)c2cc(NC(=O)Nc3ccccc3)ccc2O1	5	.	114*	?	?	103*	10	104*
O=C(CC1CC1)N1CC[C@@H]2[C@@H](CO)Nc3ccc(-c4ccc(F)cc4)cc3[C@@H]21	-1	.	?	7	104*	64	18	12
C[C@H](CO)N1C[C@H](C)[C@@H](CN(C)S(=O)(=O)c2cccs2)Oc2ccc(NC(=O)Nc3ccc(F)cc3)cc2C1=O	-2	1	-49	-15	.	.	.	.
C[C@@H]1CN([C@H](C)CO)S(=O)(=O)c2ccc(C#Cc3ccccc3F)cc2O[C@H]1CN(C)C(=O)Cc1ccccc1	-1	0	122*	-70	103*	94	29	104*
COc1cccc(C(=O)Nc2ccc3c(c2)OC[C@@H](C)N(CCc2ccccc2)C[C@@H](C)[C@H](OC)CN(C)C3=O)c1	-1	0	118*	-37	103*	77	10	-5
OCc1nnn(-c2ccc(Br)cc2)c1CO	.	0	.	.	.	.	.	.
Cc1ccc(-c2cc3ccccn3c2C(=O)CSc2nnc(C)s2)cc1	.	2	.	.	.	.	.	.
Cc1ccc(S(=O)(=O)N(C)C[C@@H]2Oc3ncc(C#CCC(C)C)cc3C(=O)N([C@@H](C)CO)C[C@H]2C)cc1	1	-1	117*	-26	104*	85	11	102*
C[C@H](CO)N1C[C@H](C)[C@H](CN(C)S(C)(=O)=O)Oc2cc(C#CC3CCCC3)ccc2S1(=O)=O	5	.	?	3	100*	35	27	66*
N#C[C@@H]1[C@@H](c2ccc(-c3ccc(F)cc3)cc2)[C@@H](CO)N1S(=O)(=O)Cc1ccccc1	-2	.	99*	-31	97*	94	13	102*
Cc1ccc(NC(=O)CSc2nc3sc(C)c(C)c3c(=O)n2-c2ccc(C)c(C)c2)cc1	.	1	.	.	.	.	.	.
Cc1ccc(S(=O)(=O)Nc2ccc3c(c2)C(=O)N([C@H](C)CO)C[C@@H](C)[C@@H](CN(C)S(=O)(=O)c2ccc(C)cc2)OCCCC[C@H](C)O3)cc1	-1	.	103*	-84*	112*	?	-39	-3
C[C@H](CO)N1C[C@H](C)[C@@H](CN(C)Cc2ccc3c(c2)OCO3)OCCCC[C@H](C)Oc2ccc(NC(=O)Nc3ccc(F)cc3)cc2C1=O	1	.	103*	16	100*	81	18	43*
C[C@@H]1CN([C@H](C)CO)C(=O)Cc2cc(NC(=O)Nc3ccc(C(F)(F)F)cc3)ccc2O[C@@H]1CN(C)Cc1ccc(C(=O)Nc2ccccc2N)cc1	-1	0	?	-14	100*	106*	55*	97*
COc1ccc(-c2ccc([C@@H]3[C@@H](CO)N4CCCCN(C(=O)c5ccc(F)cc5)C[C@@H]34)cc2)cc1	1	.	67	22	.	.	.	.
SMILES	KDM4C inh	IDH1 R132H inh	T cruzi growth-1	Pf Dd2 growth	T cruzi growth-2	T cruzi growth-3	3T3 cytotox	NIH3T3 tox 2
C[C@@H]1CN([C@H](C)CO)C(=O)c2cccc(NC(=O)Nc3ccc(F)cc3)c2O[C@H]1CN(C)Cc1ccc(C(=O)Nc2ccccc2N)cc1	2	.	.	-78	.	.	.	.
COc1ccc(-c2ccc([C@@H]3[C@H]4CN(C(=O)c5ccc(F)cc5)CCCCN4[C@H]3CO)cc2)cc1	1	.	71	-21	.	.	.	.
Cc1cccc(-c2ccc([C@H]3[C@@H](CO)N4CCCCN(CCC(F)(F)F)C[C@H]34)cc2)c1	-1	.	105*	-85*	100*	102*	32	105*
COCC(=O)N1CC[C@@H]2[C@H]1c1cc(-c3ccc(OC)cc3)ccc1N(C)[C@H]2CO	4	.	32	20	.	.	.	.
COc1ccccc1-c1ccc([C@H]2[C@H](C#N)N(C(=O)C3CCC3)[C@H]2CO)cc1	0	.	15	-28	.	.	.	.
COCC(=O)N1CCCCN2[C@H](CO)[C@H](c3ccc(C#Cc4ccccc4)cc3)[C@@H]2C1	0	.	?	12	99*	37	44*	69*
CCn1c(SCC(=O)Nc2cc(Cl)cc(Cl)c2)nnc1-c1ccc(C)cc1	.	0	.	.	.	.	.	.
C[C@@H]1CN([C@@H](C)CO)C(=O)c2cc(C#Cc3ccccn3)cnc2O[C@H]1CN(C)Cc1ccncc1	0	0	?	22	108*	56	17	17
COc1ccc(S(=O)(=O)Nc2ccc3c(c2)C(=O)N([C@H](C)CO)C[C@H](C)[C@@H](CN(C)C(=O)Nc2cccc4ccccc24)OCCCC[C@@H](C)O3)cc1	1	.	40	-58	.	.	.	.
COc1ccc(NC(=O)Nc2ccc3c(c2)C(=O)N([C@@H](C)CO)C[C@H](C)[C@H](CN(C)Cc2ccccc2)OCCCC[C@H](C)O3)cc1	0	.	90	-53	.	.	.	.
C[C@H](CO)N1C[C@H](C)[C@H](CN(C)S(=O)(=O)c2ccc(Cl)cc2)OCCCC[C@H](C)Oc2ccc(NC(=O)C3CCCCC3)cc2C1=O	1	0	106*	-68	111*	72	18	51*
CCCNC(=O)N1[C@H](CO)[C@@H](c2ccccc2)[C@@H]1CNC(=O)c1cccc(F)c1	-3	.	-4	-3	.	.	.	.

Bioassay records (PubChem BioAssay)
